Active and inactive are the calls of the source. The calls are words filed in the database; no cut-off is given here.
Key:
[1] = test system: Mast cell; experiment: Inhibition of compound-48/80 induced degranulation in Wistar rat peritoneal mast cells assessed as histamine release at 20 uM by spectrophotometry; type: functional
How it was run: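 Peritoneal cells recovered by lavage with 15 ml HEPES buffer at 37 °C from a female Wistar rat (250-300 g). Cells washed by centrifugation, >90% viable, about 1.4% mast cells. Stopped with iced buffer; released histamine measured by o-phthalaldehyde spectrophotometry. Mean of at least five experiments, SE given.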

[2] = test system: Mast cell; experiment: Inhibition of compound-48/80 induced degranulation in Wistar rat peritoneal mast cells assessed as histamine release at 20 uM by spectrophotometry
[3] = test system: Mast cell; experiment: Inhibition of concanavalin A-induced degranulation in Wistar rat peritoneal mast cells assessed as histamine release by spectrophotometry
[4] = test system: Mast cell; experiment: Inhibition of A23187-induced degranulation in Wistar rat peritoneal mast cells assessed as histamine release by spectrophotometry
[5] = test system: Mast cell; experiment: Inhibition of compound-48/80 induced degranulation in Wistar rat peritoneal mast cells assessed as histamine release by spectrophotometry
[6] = test system: Mus musculus; experiment: Antiinflammatory activity in Laca mouse assessed as inhibition of arachidonic acid-induced ear oedema at 300 ug/ear; type: functional
How it was run: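 Male Laca mice (25-30 g), groups of five, sedated with sodium pentobarbitone 60 mg kg-1 i.p. Compound or indomethacin at 300 µg ear-1 and arachidonic acid at 1 mg ear-1, all in acetone. 5 mm punch biopsies taken from both ears and weighed; left-ear weight subtracted from right. Inhibition calculated against the AA-only group. Student's t-test; at least 5 animals.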

[7] = test system: Mast cell; experiment: Inhibition of compound-48/80 induced degranulation in Wistar rat peritoneal mast cells assessed as histamine release by spectrophotometry; type: functional, cell-based
How it was run: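 Female Wistar rat (250-300 g) peritoneal lavage cells in HEPES buffer, unpurified, preincubated with compound across a dose range. Stopped with iced buffer; histamine release measured spectrophotometrically as o-phthalaldehyde complex. IC50 derived from dose-response curve fitting.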

C=CCN(C1CCCC1)C1CCC(=O)c2ccccc21 (centres undefined)
Activity [1]: inactive

O=C1CCC(N(Cc2ccccc2)C2CCCC2)c2ccccc21 (centres undefined)
inhibition at 20 µM [2]: 99%
IC50 [3]: 7.2 µM
IC50 [4]: 280 nM
IC50 [5]: 2400 nM

CC(=O)N(C1CCCC1)C1CCC(=O)c2ccccc21 (centres undefined)
inhibition (INH) [6]: 2%

N#Cc1ccc(CN(C2CCCC2)C2CCC(=O)c3ccccc32)cc1 (centres undefined)
inhibition at 20 µM [2]: 67%

O=C(O)c1cc(=O)c2c(OCC(O)COc3cccc4oc(C(=O)O)cc(=O)c34)cccc2o1 [CROMOLYN SODIUM]
inhibition at 20 µM [2]: 10%

CC(=O)c1ccccc1CN(C)Cc1ccccc1
Activity [7]: inactive
Activity [1]: inactive

O=C1CCC(N(Cc2ccc3ccccc3c2)C2CCCC2)c2ccccc21 (centres undefined)
inhibition at 20 µM [2]: 77%

O=C1CCC(N(Cc2ccc([N+](=O)[O-])cc2)C2CCCC2)c2ccccc21 (centres undefined)
inhibition at 20 µM [2]: 65%

COc1ccc2c(c1)c(CC(=O)O)c(C)n2C(=O)c1ccc(Cl)cc1 [INDOMETHACIN]
inhibition (INH) [6]: 74%

O=C1CCC(N(C(=O)Cc2ccccc2)C2CCCC2)c2ccccc21 (centres undefined)
inhibition (INH) [6]: 53%

CN(C1CCCC1)C1CCC(=O)c2ccccc21 (centres undefined)
inhibition at 20 µM [2]: 43%

COc1cc(CN(C2CCCC2)C2CCC(=O)c3ccccc32)cc(OC)c1OC (centres undefined)
Activity [1]: inactive

CN(Cc1ccccc1)C1CCC(=O)c2ccccc21 (centres undefined)
Activity [7]: inactive
Activity [1]: inactive

CCC(=O)NC1CCC(=O)c2ccccc21 (centres undefined)
inhibition (INH) [6]: 11%

From ChEMBL document CHEMBL1154480, “Synthesis and evaluation of 4-amino-3,4-dihydro-2H-naphthalen-1-one derivatives as mast cell stabilising and anti-inflammatory compounds” (Eur J Med Chem, 2008)
